Experiments:
[1] = system: Mus musculus; assay: Antinociceptive activity in Swiss albino mouse assessed as inhibition of formalin-induced flinching at 5 mg/kg administered 30 mins prior to test measured for 10 to 30 mins relative to control; type: functional
[2] = system: Mus musculus; assay: Antinociceptive activity in Swiss albino mouse assessed as inhibition of formalin-induced flinching at 5 mg/kg administered 30 mins prior to test measured up to 5 mins relative to control; type: functional
[3] = system: Mus musculus; assay: Neurotoxicity in Swiss albino mouse assessed as minimal motor impairment at 300 mg/kg after 0.5 hrs by rotarod test; type: toxicity, organism-based; design: dose 300 mg/kg; details: in vivo
Outline: (§1)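 Swiss albino mice of either sex, 20-25 g, dosed at 30, 100 and 300 mg/kg, three per group. Minimal motor impairment scored by rotarod at 0.5 and 4.0 h after dosing. Reported value is the lowest dose giving impairment in half or more of the mice.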

[4] = system: Mus musculus; assay: Neurotoxicity in Swiss albino mouse assessed as minimal motor impairment at 300 mg/kg after 4 hrs by rotarod test; type: toxicity, organism-based; design: dose 300 mg/kg; details: in vivo; outline: as §1
[5] = system: Mus musculus; assay: Antinociceptive activity in Swiss albino mouse assessed as inhibition of acetic acid-induced writhing at 5 mg/kg administered 30 mins prior to acetic acid-challenge measured for 30 mins relative to control; type: functional
[6] = system: Rattus norvegicus; assay: Antinociceptive activity in Wistar rat chronic constriction injury model assessed as reversal of spontaneous pain response at 100 mg/kg, ip after 120 mins (reference value: 4.5 +/- 0.2%); type: functional; details: route intraperitoneal
[7] = system: Rattus norvegicus; assay: Antinociceptive activity in Wistar rat chronic constriction injury model assessed as reversal of mechanical allodynia at 100 mg/kg, ip after 120 mins (reference value: 5.3 +/- 0.5%); type: functional; details: route intraperitoneal
[8] = system: Rattus norvegicus; assay: Antinociceptive activity in Wistar rat chronic constriction injury model assessed as reversal of tactile allodynia at 100 mg/kg, ip after 120 mins (reference value: 4.1 +/- 2.1%); type: functional; details: route intraperitoneal
[9] = system: Rattus norvegicus; assay: Antinociceptive activity in Wistar rat partial sciatic nerve ligation model assessed as reversal of spontaneous pain response at 100 mg/kg, ip after 120 mins (reference value: 1.2 +/- 0.1%); type: functional; details: route intraperitoneal
[10] = system: Rattus norvegicus; assay: Antinociceptive activity in Wistar rat chronic constriction injury model assessed as reversal of cold allodynia at 100 mg/kg, ip after 30 mins (reference value: 0.6 +/- 2.7%); type: functional; details: route intraperitoneal
[11] = system: Rattus norvegicus; assay: Antinociceptive activity in Wistar rat partial sciatic nerve ligation model assessed as reversal of spontaneous pain response at 100 mg/kg, ip after 30 mins (reference value: 3.2 +/- 0.3%); type: functional; details: route intraperitoneal
[12] = organism: Mus musculus; assay: Neurotoxicity in Swiss albino mouse assessed as minimal motor impairment after 4 hrs by rotarod test; type: toxicity, organism-based; details: in vivo
Outline: (§2)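 Mice, either sex, 20-25 g, dosed at 30, 100 and 300 mg/kg. Minimal motor impairment was scored on the rotarod at 0.5 and 4.0 h. Value reported is the minimum dose showing the effect in half or more of three mice per group.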

[13] = system: Rattus norvegicus; assay: Antinociceptive activity in Wistar rat chronic constriction injury model assessed as reversal of tactile allodynia at 100 mg/kg, ip after 60 mins (reference value: 1.3 +/- 0.3%); type: functional; details: route intraperitoneal
[14] = system: Rattus norvegicus; assay: Antinociceptive activity in Wistar rat partial sciatic nerve ligation model assessed as reversal of tactile allodynia at 100 mg/kg, ip after 120 mins relative to control; type: functional; details: route intraperitoneal
[15] = system: Rattus norvegicus; assay: Antinociceptive activity in Wistar rat partial sciatic nerve ligation model assessed as reversal of cold allodynia at 100 mg/kg, ip after 30 mins (reference value: 4.1 +/- 1.0%); type: functional; details: route intraperitoneal
[16] = system: Rattus norvegicus; assay: Antinociceptive activity in Wistar rat chronic constriction injury model assessed as reversal of tactile allodynia at 100 mg/kg, ip after 30 mins (reference value: 3.4 +/- 0.8%); type: functional; details: route intraperitoneal
[17] = system: Rattus norvegicus; assay: Antinociceptive activity in Wistar rat chronic constriction injury model assessed as reversal of mechanical allodynia at 100 mg/kg, ip after 30 mins (reference value: 4.7 +/- 2.1%); type: functional; details: route intraperitoneal
[18] = system: Rattus norvegicus; assay: Antinociceptive activity in Wistar rat chronic constriction injury model assessed as reversal of cold allodynia at 100 mg/kg, ip after 120 mins (reference value: 5.4 +/- 1.9%); type: functional; details: route intraperitoneal
[19] = system: Rattus norvegicus; assay: Antinociceptive activity in Wistar rat partial sciatic nerve ligation model assessed as reversal of cold allodynia at 100 mg/kg, ip after 60 mins (reference value: 2.5 +/- 0.3%); type: functional; details: route intraperitoneal
[20] = system: Rattus norvegicus; assay: Antinociceptive activity in Wistar rat chronic constriction injury model assessed as reversal of mechanical allodynia at 100 mg/kg, ip after 60 mins (reference value: 4.9 +/- 1.0%); type: functional; details: route intraperitoneal
[21] = system: Rattus norvegicus; assay: Antinociceptive activity in Wistar rat partial sciatic nerve ligation model assessed as reversal of mechanical allodynia at 100 mg/kg, ip after 120 mins (reference value: 2.9 +/- 0.3%); type: functional; details: route intraperitoneal
[22] = system: Mus musculus; assay: Antinociceptive activity in Swiss albino mouse assessed as inhibition of formalin-induced flinching at 100 mg/kg administered 30 mins prior to test measured up to 5 mins relative to control; type: functional
[23] = system: Rattus norvegicus; assay: Antinociceptive activity in Wistar rat chronic constriction injury model assessed as reversal of spontaneous pain response at 100 mg/kg, ip after 30 mins (reference value: 8.9 +/- 4.6%); type: functional; details: route intraperitoneal
[24] = system: Rattus norvegicus; assay: Antinociceptive activity in Wistar rat partial sciatic nerve ligation model assessed as reversal of spontaneous pain response at 100 mg/kg, ip after 60 mins (reference value: 2.9 +/- 0.3%); type: functional; details: route intraperitoneal
[25] = system: Rattus norvegicus; assay: Antinociceptive activity in Wistar rat chronic constriction injury model assessed as reversal of cold allodynia at 100 mg/kg, ip after 60 mins (reference value: 6.3 +/- 1.9%); type: functional; details: route intraperitoneal
[26] = system: Mus musculus; assay: Antinociceptive activity in Swiss albino mouse assessed as inhibition of acetic acid-induced writhing at 100 mg/kg administered 30 mins prior to acetic acid-challenge measured for 30 mins relative to control; type: functional
Outline: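 Swiss albino mice (20–25 g, either sex); writhing induced by i.p. 0.1 mL of 2.0% v/v acetic acid given half an hour after test compound dosing.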

[27] = system: Rattus norvegicus; assay: Antinociceptive activity in Wistar rat chronic constriction injury model assessed as reversal of spontaneous pain response at 100 mg/kg, ip after 60 mins (reference value: 4.6 +/- 0.6%); type: functional; details: route intraperitoneal
[28] = system: Mus musculus; assay: Antinociceptive activity in Swiss albino mouse assessed as inhibition of formalin-induced flinching at 100 mg/kg administered 30 mins prior to test measured for 10 to 30 mins relative to control; type: functional
[29] = system: Rattus norvegicus; assay: Antinociceptive activity in Wistar rat partial sciatic nerve ligation model assessed as reversal of cold allodynia at 100 mg/kg, ip after 120 mins (reference value: 1.5 +/- 0.5%); type: functional; details: route intraperitoneal
[30] = system: Rattus norvegicus; assay: Antinociceptive activity in Wistar rat partial sciatic nerve ligation model assessed as reversal of mechanical allodynia at 100 mg/kg, ip after 60 mins (reference value: 2.8 +/- 0.3%); type: functional; details: route intraperitoneal
[31] = system: Rattus norvegicus; assay: Antinociceptive activity in Wistar rat partial sciatic nerve ligation model assessed as reversal of mechanical allodynia at 100 mg/kg, ip after 30 mins (reference value: 2.9 +/- 0.3%); type: functional; details: route intraperitoneal
[32] = organism: Mus musculus; assay: Neurotoxicity in Swiss albino mouse assessed as minimal motor impairment after 0.5 hrs by rotarod test; type: toxicity, organism-based; details: in vivo; outline: as §2
[33] = system: Rattus norvegicus; assay: Antinociceptive activity in Wistar rat partial sciatic nerve ligation model assessed as reversal of tactile allodynia at 100 mg/kg, ip after 60 mins (reference value: 12.5 +/- 1.2%); type: functional; details: route intraperitoneal
[34] = system: Rattus norvegicus; assay: Antinociceptive activity in Wistar rat partial sciatic nerve ligation model assessed as reversal of tactile allodynia at 100 mg/kg, ip after 30 mins (reference value: 7.7 +/- 0.7%); type: functional; details: route intraperitoneal

COc1ccc2c(c1)c(CC(=O)O)c(C)n2C(=O)c1ccc(Cl)cc1 [INDOMETHACIN]
inhibition in vivo at 5 mg/kg [1]: 72.1%
inhibition in vivo at 5 mg/kg [2]: 4.7%
Activity [3]: Non-toxic
Activity [4]: Non-toxic
inhibition in vivo at 5 mg/kg [5]: 96.1%

CCN1CCc2c(c(C)nn2C(=O)Nc2ccc(C)cc2C)C1
Activity [6]: 64.4%
Activity [7]: 65%
Activity [8]: 66.1%
Activity [9]: 5.9%
Activity [10]: 54.4%
Activity [11]: 40.7%
MLD [12]: 300 mg/kg
Activity [13]: 56.6%
Activity [14]: 30.2%
Activity [15]: 60.4%
Activity [16]: 17.2%
Activity [17]: 70.8%
Activity [18]: 41.8%
Activity [19]: 14.3%
Activity [20]: 57.5%
Activity [21]: 18.7%
inhibition in vivo at 100 mg/kg [22]: 7%
Activity [23]: 72.9%
Activity [24]: 34.4%
Activity [25]: 37.3%
inhibition in vivo at 100 mg/kg [26]: 56.1%
Activity [27]: 67.5%
inhibition in vivo at 100 mg/kg [28]: 16.3%
Activity [29]: 38.7%
Activity [30]: 50.5%
Activity [31]: 63.3%
MLD [32]: 300 mg/kg
Activity [33]: 41.9%
Activity [34]: 53.3%

Source: ChEMBL document CHEMBL2412964, “Discovery of novel tetrahydro-pyrazolo [4,3-c] pyridines for the treatment of neuropathic pain: synthesis and neuropharmacology” (Eur J Med Chem, 2013)
